The values that follow come from the array DNA melting data of Ke et al. (doi:10.1101/2024.01.08.574731).

Data set [1] is described as follows: folding enthalpy; higher = less favourable; fluorescence melt of hairpins on a sequencing array, two-state fit. The following applies: sodium 0.088 M. The method, boiled down: (§1)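 To match UV melts, fitted temperatures were raised by 9.35 °C. These fits were bootstrapped two-state models that gave melting temperature and folding enthalpy, combined by inverse variance over four replicates. The input was normalised Cy3 fluorescence of library hairpins with annealed Cy3 and quencher oligos on a sequenced MiSeq flow cell, imaged in 50 mM Na-HEPES pH 8.0, 25 mM NaCl in 2.5 °C steps up to 60 °C.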

Data set [2] can be described thus: melting temperature; fluorescence melt of hairpins on a sequencing array, two-state fit, raised by 9.35 °C to match UV melts. The note with it: sodium 0.088 M. The method, boiled down: as §1

With GCACTGGGAAACTGGTGC ((((..(....)..)))), the folding enthalpy in data set [1] was -138 kJ/mol. Further, in data set [2], the Tm was 48.8 °C.
Taken in the same sequence, the figures for GCACTTCGAAAGAATTGC (((.(((....))).))) were -132 kJ/mol and 42.6 °C.
The like results for GCACTTGAAAAAGTGC ((((((....)))))) were, in that order, -172 kJ/mol and 61.2 °C.
The like results for GCACTTGGAAACAAGTAC (.(((((....))))).) were, in that order, -80.8 kJ/mol and 37.9 °C.
With GCACTTTCGAAAGAATGC (((..(((....)))))), the folding enthalpy in data set [1] was -61.2 kJ/mol. Also, in data set [2], the Tm is 33.2 °C.
With GCAGAAACGAAAGTTTGC (((..(((....)))))), the folding enthalpy in data set [1] was -85 kJ/mol. In data set [2], the Tm is 35.7 °C.
The like results for GCAGAACGAAAGTTGTGC (((.(((....))).))) were, in that order, -134 kJ/mol and 55.4 °C.
Taken in the same sequence, the figures for GCAGAAGGAAACTTCTAC (.(((((....))))).) were -48.9 kJ/mol and 27.8 °C.
GCAGAAGGAAACTTCTGC (((((((....))))))): the folding enthalpy in data set [1] is -186 kJ/mol. For the same sequence, in data set [2], the Tm is 60.7 °C.
Taken in the same sequence, the figures for GCAGACGGAAACGTTTGC (((.(((....))).))) were -193 kJ/mol and 53.8 °C.
Taken in the same sequence, the figures for GCAGAGCGAAAGCCCCGC ((.(.((....)).).)) were -42.1 kJ/mol and 36.9 °C.
The like results for GCAGAGCGAAAGCCCTGC ((((.((....)).)))) were, in that order, -122 kJ/mol and 63.2 °C.
Take GCAGAGCGAAAGCTAAGC ((..(((....)))..)): the folding enthalpy in data set [1] was -63 kJ/mol. In data set [2], the Tm was 43.8 °C.
Take GCAGAGCGAAAGCTACGC ((..(((....)))..)): the folding enthalpy in data set [1] was -58.1 kJ/mol. Further, the Tm in data set [2] amounted to 47.2 °C.
The like results for GCAGAGCGAAAGCTGAGC ((..(((....)))..)) were, in that order, -49.5 kJ/mol and 43.1 °C.
The like results for GCAGAGCGAAAGCTGCGC ((..(((....)))..)) were, in that order, -87.8 kJ/mol and 61.3 °C.
The like results for GCAGAGCGAAAGCTGGGC ((..(((....)))..)) were, in that order, -82 kJ/mol and 50.7 °C.
As for GCAGAGCGAAAGCTGTGC (((.(((....))).))), the folding enthalpy in data set [1] is -185 kJ/mol. Further, the Tm in data set [2] came out at 59 °C.
Taken in the same sequence, the figures for GCAGAGGGAAACCTTTGC (((.(((....))).))) were -138 kJ/mol and 45.2 °C.
Take GCAGAGGGAAACTTCTGC (((((.(....).))))): the folding enthalpy in data set [1] is -146 kJ/mol. In addition, in data set [2], the Tm stood at 48 °C.
Turning to GCAGATCGAAAGATGTGC (((.(((....))).))), the folding enthalpy in data set [1] was -147 kJ/mol. Further, the Tm in data set [2] was 53.6 °C.
Taken in the same sequence, the figures for GCAGATCGAAAGATTGC (((.(((....)))))) were -96.6 kJ/mol and 44.1 °C.
The like results for GCAGATGGAAACATCCGC ((.((((....)))).)) were, in that order, -100 kJ/mol and 42.5 °C.
Taken in the same sequence, the figures for GCAGCACCGAAAGGTTGC (((..(((....)))))) were -58.5 kJ/mol and 43.9 °C.
Take GCAGCAGGAAACCACTGC ((((..(....)..)))): the folding enthalpy in data set [1] is -78.7 kJ/mol. Besides, the Tm in data set [2] amounted to 34.7 °C.
Take GCAGCCGAAAGGCCCTGC ((((((....)))..))): in data set [1], the folding enthalpy is -52.1 kJ/mol. In data set [2], the Tm came out at 34.8 °C.
In the case of GCAGCCGAAAGGCGGTGC ((((((....)))..))), in data set [1], the folding enthalpy is -62.7 kJ/mol. The Tm in data set [2] was determined as 57.1 °C.
As for GCAGCCGGAAACGGCCAC (..((((....))))..), the folding enthalpy in data set [1] is -38 kJ/mol. In addition, the Tm in data set [2] is 36.2 °C.
The like results for GCAGCGCGAAAGCACGGC ((.(.((....)).).)) were, in that order, -95.8 kJ/mol and 53.9 °C.
With GCAGCGCGAAAGCCCCGC ((.(.((....)).).)), the folding enthalpy in data set [1] is -39.4 kJ/mol. In addition, the Tm in data set [2] stood at 37 °C.
The like results for GCAGCGCGAAAGCGAGGC ((..(((....)))..)) were, in that order, -80.5 kJ/mol and 63.8 °C.
Taken in the same sequence, the figures for GCAGCGCGAAAGCGGAGC ((..(((....)))..)) were -74.2 kJ/mol and 56 °C.
The like results for GCAGCGCGAAAGCGTGC (((.(((....)))))) were, in that order, -58.6 kJ/mol and 62.2 °C.
Regarding GCAGCGCGAAAGCTCTGC ((((.((....)).)))), the folding enthalpy in data set [1] is -133 kJ/mol. Moreover, the Tm in data set [2] was 62 °C.
The like results for GCAGCGCGAAAGCTGTGC (((..((....))..))) were, in that order, -78.8 kJ/mol and 44.8 °C.
Turning to GCAGCGGGAAACCGCCAC (..((((....))))..), the folding enthalpy in data set [1] is -37.5 kJ/mol. In addition, in data set [2], the Tm worked out at 29.8 °C.
The like results for GCAGCTGGAAACAGCCAC (..((((....))))..) were, in that order, -44.5 kJ/mol and 31 °C.
On to GCAGGACCGAAAGGTTGC (((..(((....)))))), for which the folding enthalpy in data set [1] was -86.5 kJ/mol. For the same sequence, the Tm in data set [2] was 44.8 °C.
Taken in the same sequence, the figures for GCAGGACGAAAGTCTTGC (((.(((....))).))) were -174 kJ/mol and 58.5 °C.
On to GCAGGAGGAAACTTCTGC ((((.((....)).)))), for which the folding enthalpy in data set [1] was -165 kJ/mol. Besides, the Tm in data set [2] came out at 49.9 °C.
Consider GCAGGCGAAAGCCGATGC ((((((....)))..))), for which, in data set [1], the folding enthalpy was -55.6 kJ/mol. In data set [2], the Tm was 53.9 °C.
The like results for GCAGGCGAAAGCCGGTGC ((((((....)))..))) were, in that order, -60.5 kJ/mol and 53.8 °C.
The like results for GCAGGCGGAAACACCTGC (((((.(....).))))) were, in that order, -205 kJ/mol and 54.1 °C.
GCAGGCGGAAACGCCCGC ((.((((....)))).)): in data set [1], the folding enthalpy was -66.1 kJ/mol. In addition, the Tm in data set [2] worked out at 59.3 °C.
Taken in the same sequence, the figures for GCAGGCGGAAACGCCTAC (.(((((....))))).) were -39.9 kJ/mol and 43.9 °C.
Taken in the same sequence, the figures for GCAGGCGGAAACGCTTGC (((.(((....))).))) were -161 kJ/mol and 62.1 °C.
The like results for GCAGGCTCGAAAGAGTGC (((..(((....)))))) were, in that order, -82.8 kJ/mol and 36.6 °C.
As to GCAGGGCGAAAGCACCGC ((.(.((....)).).)), the folding enthalpy in data set [1] is -67.1 kJ/mol. For the same sequence, the Tm in data set [2] is 57.7 °C.
Taken in the same sequence, the figures for GCAGGGCGAAAGCCTGGC ((..(((....)))..)) were -84.4 kJ/mol and 59.8 °C.
The like results for GCAGGGCGAAAGCGGTGC (((..((....))..))) were, in that order, -89.3 kJ/mol and 52.8 °C.
Taken in the same sequence, the figures for GCAGGGCGAAAGCGTTGC (((..((....))..))) were -79.9 kJ/mol and 54.1 °C.
As to GCAGGGCGAAAGCTTTGC (((..((....))..))), the folding enthalpy in data set [1] was -82.7 kJ/mol. Also, the Tm in data set [2] came out at 50.7 °C.
Taken in the same sequence, the figures for GCAGGGGGAAACCCCCGC ((.((((....)))).)) were -60.7 kJ/mol and 61.6 °C.
The like results for GCAGGGTCGAAAGACTGC (((..(((....)))))) were, in that order, -98 kJ/mol and 45.8 °C.
Consider GCAGGTACGAAAGTATGC (((..(((....)))))), for which the folding enthalpy in data set [1] is -75.4 kJ/mol. The Tm in data set [2] is 33.9 °C.
Regarding GCAGGTCGAAAGACTGC (((.(((....)))))), the folding enthalpy in data set [1] is -125 kJ/mol. Also, in data set [2], the Tm was determined as 55.9 °C.
The like results for GCAGGTGGAAACACCTAC (.(((((....))))).) were, in that order, -64.6 kJ/mol and 39.3 °C.
The like results for GCAGTACGAAAGTAATGC (((.(((....))).))) were, in that order, -168 kJ/mol and 55.4 °C.
GCAGTAGGAAACTGCTGC ((((.((....)).)))): in data set [1], the folding enthalpy was -130 kJ/mol. The Tm in data set [2] came to 57 °C.
Take GCAGTCGAAAGACATGC ((((((....))).))): the folding enthalpy in data set [1] was -101 kJ/mol. Also, the Tm in data set [2] was found to be 51.5 °C.
Taken in the same sequence, the figures for GCAGTCGAAAGACATTGC ((((((....)))..))) were -71.7 kJ/mol and 38.1 °C.
The like results for GCAGTCGGAAACAACTGC (((((.(....).))))) were, in that order, -137 kJ/mol and 46.1 °C.
On to GCAGTGCGAAAGCAAGGC ((..(((....)))..)), for which the folding enthalpy in data set [1] is -67.3 kJ/mol. Further, the Tm in data set [2] was determined as 56.7 °C.
With GCAGTGCGAAAGCCCAGC ((.(.((....)).).)), the folding enthalpy in data set [1] was -64.5 kJ/mol. The Tm in data set [2] was 38 °C.
For GCAGTGCGAAAGCCGTGC (((..((....))..))), the folding enthalpy in data set [1] was -88.2 kJ/mol. Further, in data set [2], the Tm was 46.4 °C.
In the case of GCAGTGCGAAAGCCTTGC (((..((....))..))), the folding enthalpy in data set [1] was -63.8 kJ/mol. Besides, the Tm in data set [2] was found to be 47.6 °C.
For the sequence GCAGTGCGAAAGCTGTGC (((..((....))..))), the folding enthalpy in data set [1] was -81.2 kJ/mol. For the same sequence, the Tm in data set [2] worked out at 50.2 °C.
The like results for GCAGTGCGAAAGCTTTGC (((..((....))..))) were, in that order, -58.7 kJ/mol and 51.2 °C.
Taken in the same sequence, the figures for GCAGTGGGAAACCACTAC (.(((((....))))).) were -53.8 kJ/mol and 41.1 °C.
Taken in the same sequence, the figures for GCAGTGGGAAACCGTTGC (((..((....))..))) were -81.1 kJ/mol and 38.1 °C.
For GCAGTGGGAAACTGCTGC ((((..(....)..)))), the folding enthalpy in data set [1] was -116 kJ/mol. The Tm in data set [2] was determined as 58.1 °C.
In the case of GCAGTGTCGAAAGACTGC (((..(((....)))))), the folding enthalpy in data set [1] is -96.1 kJ/mol. Moreover, the Tm in data set [2] was 48.3 °C.
The like results for GCAGTTACGAAAGTATGC (((..(((....)))))) were, in that order, -90.5 kJ/mol and 33.9 °C.
